Bioassay records from PubChem BioAssay.
AI-2 QS mod: modulates the Vibrio harveyi AI-2 quorum sensing system; Vibrio harveyi JMH597 AI-2 luminescence/OD600 ratio, 9 h; stronger effect = lower value; strain lacks LuxN and CqsS sensors; 0 = neutral-control median; activity change, % at 7.5 µM; 300,000 compounds, 0.4% hits; AID 2094; in the data active = activity change below about -75%, passing the limit was not always enough;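 note: luminescence divided by OD600 gain over 9 h not by final OD600 alone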
SUMO Mot1 rescue: inhibitors of SUMOylation pathway: yeast Mot1-301 growth rescue; growth rescue, % at 18.8 µM; 320,000 compounds, 1% hits; S. cerevisiae Mot1-301 growth rescue, ATP luminescence, 38.5C; percent above DMSO median, 100 means doubled;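 active = every valid replicate shows activation above 250% relative to neutral control wells; inactive = the rest, any valid replicate at or below 250%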
hERG rescue: shields human hERG channel from block by proarrhythmic agents; CHO-hERG, FluxOR thallium flux, dofetilide IC70 present; Q12809; AID 1511; activation (rescue from dofetilide block), less the hit threshold, % at 10 µM; 310,000 compounds, 0.51% hits;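 active = activation above the mean of controls blocked by dofetilide plus 5 SD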;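 note: thallium influx through hERG after potassium depolarization seen as dye fluorescence rise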
KCC2 mod: KCC2 (human) Cl- transport modulation; Q9H2X9; KCC2 cells, thallium flux FluoZin-2 fluorescence; B-score of Tl+ flux slope (higher = more flux/activation; lower = inhibition) at 10 µM; 190,000 compounds, 2.2% hits; AID 1456;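 active = thallium flux slope and its plate-corrected score both differing from the plate sample mean at a set confidence after two filtering rounds, in either direction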;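 note: slope of fluorescence scaled to starting intensity during 10 to 20 s after thallium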
KCNQ1 act: human KCNQ1 channel potentiation or activation; P51787; CHO-K1 KCNQ1, thallium flux FluxOR fluorescence; stronger effect = higher value; B-score at 10 µM; 310,000 compounds, 0.35% hits;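 active = fluorescence ratio B-score, a plate-corrected score, at least three library SD, with initial intensity B-score within 5 SD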
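Assay system: CHO-K1 cells stably expressing KCNQ1; Medium: assay buffer with matched DMSO; Also added: K+/Tl+ depolarizing stimulus; Dosing: single dose; Timing: dye 90 min, compound 20 min, room temperature; Measured by: kinetic FluxOR thallium fluorescence, 10-s 1-Hz baseline, 110-s post-stimulus read; Read-out: peak-minus-minimum fluorescence over initial fluorescence, negative-control normalized, B-scored.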
KCNQ1 inh: inhibitors of human KCNQ1 potassium channel | P51787 | CHO-K1 KCNQ1, FluxOR thallium flux fluorescence; stronger effect = higher value | B-score at 10 µM | 310,000 compounds, 1.3% hits;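 active = compounds whose thallium flux B-score, printed positive for inhibition, exceeds three library SD while starting fluorescence stays within three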;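 note: channel opened by potassium depolarization with thallium stimulus after 20 min compound exposure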
KCNQ1 inh valid: human KCNQ1 channel inhibition, validation assay. KCNQ1 cell line, FluxOR thallium flux fluorescence. inhibition, % at 10 µM. 1,600 compounds, 93% hits. shares compounds with KCNQ1 inh. AID 588353;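 active = primary screen active, with duplicate mean exceeding buffer control mean plus 3 SD of buffer wells, cut at about 28% in these data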
CHO KCNQ1 ctr: KCNQ1 inhibitor counter-screen hit in parental CHO cells; shares compounds with KCNQ1 inh; parental CHO-K1, FluxOR thallium flux fluorescence ratio; stronger effect = lower value; zero means no signal rise above baseline; fluorescence ratio (Tl flux) at 10 µM; 1,600 compounds, 21% hits; AID 588366;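 active = mean of duplicate thallium-flux fluorescence ratios in parental host cells more than 5 SD below the buffer control mean, cut at about 0.38 in these data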;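 note: ratio is peak minus minimum fluorescence divided by baseline fluorescence; actives read low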
KCNQ1 APC inh: blocks human KCNQ1 current in automated patch clamp; shares compounds with KCNQ1 inh; KCNQ1-CHO cells; calls only at 10 µM; 490 compounds, 20% hits; AID 624120;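 active = KCNQ1 current drop exceeding 3 SD of negative control wells, seen in both duplicate runs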;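 note: steady state current during a 2 s step from -80 to +40 mV; negative values mean current inhibition and positive values mean potentiation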
KCNQ2 spec: rat KCNQ2 inhibition in KCNQ1 inhibitor specificity screen. 1,600 compounds, 71% hits. shares compounds with KCNQ1 inh. KCNQ2 cells, FluxOR thallium flux fluorescence. inhibition, % at 10 µM;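 active = mean percent inhibition of the KCNQ2 thallium signal more than 5 SD above the buffer-only control wells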;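 note: KCNQ2 expressed in CHO cells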
KCNQ1-KCNE1 inh: human KCNQ1/KCNE1 inhibition in KCNQ1 specificity screen. inhibition, % at 10 µM. 1,600 compounds, 77% hits. shares compounds with KCNQ1 inh. KCNQ1/KCNE1 cells, FluxOR thallium flux fluorescence;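 active = mean percent inhibition of duplicate wells above the buffer-only control mean plus 3 SD of those controls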
Each line names hits and unclear results; the compound was inactive in the other large screens (follow-up assays come after a bar, where shown). Most compounds without a hit are left out; they make up all but 4.2% or so of the library.

CC(NS(=O)(=O)c1ccc(Cl)c(Cl)c1)C(=O)OCC(=O)Nc1ccc2c(c1)OCO2 (stereo not given)	KCNQ1 inh 6 | KCNQ1 inh valid inactive | CHO KCNQ1 ctr inactive | KCNQ2 spec 62% | KCNQ1-KCNE1 inh inactive
COc1cccc(C2CC(c3cccs3)=NN2C(=O)CSc2nc3c(cnn3-c3ccc(F)cc3)c(=O)[nH]2)c1OC (stereo not given)	KCNQ1 inh 15 | KCNQ1 inh valid 116 | CHO KCNQ1 ctr inactive | KCNQ1 APC inh inactive | KCNQ2 spec 71% | KCNQ1-KCNE1 inh 85%
O=C(COc1ccc2ccccc2c1)Nc1ccc(Br)cc1C(=O)O	KCNQ1 inh 9 (no result: KCC2 mod) | KCNQ1 inh valid inactive | CHO KCNQ1 ctr inactive | KCNQ2 spec inactive | KCNQ1-KCNE1 inh inactive
O=C(CSCc1cnn(-c2ccccc2)c1-n1cccc1)NCc1cccs1	KCNQ1 inh 7 | KCNQ1 inh valid 64 | CHO KCNQ1 ctr inactive | KCNQ2 spec inactive | KCNQ1-KCNE1 inh 102%
CN(C(=O)c1ccc(Br)o1)C1CCCCC1	none (no result: KCC2 mod)
COc1ccccc1CC(Cc1nc2ccccc2[nH]1)c1nc2ccccc2[nH]1 (stereo not given)	KCNQ1 inh 8 | KCNQ1 inh valid 47 | CHO KCNQ1 ctr inactive | KCNQ2 spec 69% | KCNQ1-KCNE1 inh 46%
CCOC(=O)C1=C(C)N=c2s/c(=C\c3ccc(O)c([N+](=O)[O-])c3)c(=O)n2C1c1ccccc1OC (stereo not given)	KCNQ1 inh 18 (no result: KCC2 mod) | KCNQ1 inh valid 143.5 | CHO KCNQ1 ctr 0.301 | KCNQ2 spec 109.0% | KCNQ1-KCNE1 inh active
COc1ccc(N2CCN(c3ncnc4scc(-c5ccccc5)c34)CC2)cc1	KCNQ1 inh 6 (no result: KCC2 mod) | KCNQ1 inh valid 93 | CHO KCNQ1 ctr inactive | KCNQ1 APC inh inactive | KCNQ2 spec 106% | KCNQ1-KCNE1 inh 108%
Cc1ccc(NC(=O)COc2cccc(C)c2C)cc1S(=O)(=O)N1CCCCCC1	KCNQ1 inh 6 (no result: KCC2 mod) | KCNQ1 inh valid 85 | CHO KCNQ1 ctr inactive | KCNQ2 spec 119% | KCNQ1-KCNE1 inh 134%
CCCn1cnc2c(c1=O)c1nc3ccccc3nc1n2Cc1ccccc1OC	none (no result: SUMO Mot1 rescue)
CC(C)(C)[C@H]1C=C(C(=O)O)O[C@@H](OCc2ccc(CO)cc2)C1	none (no result: KCC2 mod)
CC(=O)c1ccc(-c2ccc(C(=O)NC3CCCCCC3)o2)cc1	none
CN1CCN(S(=O)(=O)c2ccc(NC(=O)Nc3cccc(Cl)c3)cc2)CC1	KCNQ1 inh 11 | KCNQ1 inh valid 62.0 | CHO KCNQ1 ctr inactive | KCNQ2 spec 65.3% | KCNQ1-KCNE1 inh inactive
O=C(O)CC(NC(=O)CC(c1ccccc1)c1ccccc1)c1cccc([N+](=O)[O-])c1 (stereo not given)	none (no result: KCC2 mod)
Cc1onc(-c2ccccc2)c1CNS(=O)(=O)c1ccccc1[N+](=O)[O-]	none
CCCc1cc(C(=O)Nc2ccc(C(=O)c3ccc(F)cc3)cc2)n(C)n1	KCNQ1 inh 6 (no result: KCC2 mod) | KCNQ1 inh valid active | CHO KCNQ1 ctr inactive | KCNQ2 spec 137% | KCNQ1-KCNE1 inh active
COc1cc(C(=O)COC(=O)C2CCN(c3ccc(C(F)(F)F)cn3)CC2)ccc1OC(F)F	KCNQ1 inh 6 (no result: KCC2 mod) | KCNQ1 inh valid 62 | CHO KCNQ1 ctr inactive | KCNQ2 spec 115% | KCNQ1-KCNE1 inh 62%
